Measurements: the RNAGym collection of RNA variant scans (doi:10.1101/gad.245936.114)
Variants at the floor of the assay were thinned out.

B1: tRNA (parent)
chain: CUCUCGGUAGCCAAGUUGGUUUAAGGCGCAAGACUUUAAUUUAUCACUACGAAAUCUUGAGAUCGGGCGUUCGACUCGCCCCCGGGAGAUUUUUUCCUCGAGCAA

Variants of: B1
Assay: nonsense suppression (GFP-seq) (ratio to wild type); higher = more function; SUP4oc tRNA, yeast GFP reporter sort-seq
How it was run: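 Yeast were grown in raffinose/galactose medium with 80 mg/L adenine, each strain bearing a genome-integrated ochre-suppressor tRNA variant from a ~3% random-mutation library, a galactose-driven GFP ochre reporter, and RFP. After sorting into GFP/RFP bins, every bin was sequenced on an Illumina platform at phred ≥30. The GFPSEQ value, a measure of nonsense suppression, is the weighted bin median GFP/RFP relative to the unmutated parent tRNA, using each variant's estimated cell share per bin as the weight. Only variants with ≥100 reads and ≥30 cells were included.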

Variant	nonsense suppression
CUCUCGGUAGCCAAGUUGGUUUAAGGCGCAAGACGUUAAUUUAUCACUACGAAAUCUUGAGAUCGGGGGUUCGACUCGCCCUCGGGAGAUUUUUUCCUCGAGCAA [U35G C68G C82U]	≤ 0.026
CUCUCGGUAGCCAGGUUGGUUUAAGGCGCCAGACUUUAAUUUAUCACUACGAAAUCUUGACAUCGGGCGUUCGUCUCGCCCCCGGGAGAUUUUUUCCUCGAGCAA [A14G A30C G61C A74U]	≤ 0.026
CUCGCGGUAGCCAAGUUGGUUUUCGGCGCAAGUCUUUAAUUUAUCACUACGAAAUCUUGAGAUCGGACGUUCGACUCGCCCCCCGGGCAUUUUUUCCUCGAGCAA [U4G A23U A24C A33U G67A G84C A87G G88C]	≤ 0.026
CCCUCGGUAGCCAAGUUGGUUUAAGGAGCAAGACUUUAAUUUAUCACUACGAAAUCUUGAGAUCGGGCGUUCGACUCGCCCUCGGGAGAUUUUUUCCUCGAGCAA [U2C C27A C82U]	≤ 0.026
CUCUCGGUAGACAAGUCGGUUUAAGGCGCAAGACUUUAAUUUAUCACUACGAAAUCUUGAGAUCGGGCGUUCGACUCGCCCCCGGGAGAUUUUUUCCUCGAGCAA [C11A U17C]	≤ 0.026
CUCUCGGUAGCCAAGUUGGUUUAAGGCGCAAGACUUUAAUUUAUCACUACGAAAUCUUGAGAUCCGGCGUUCGACUCGCCCCCGGGAAAUUUUUUCCUCGAGCAA [G65C G88A]	≤ 0.026
CUCUCGGUUGCCAAGUUGGUUUAAGGCCCAAGACUUUAAUUUAUCACUACGAAAUCUUGAGAUCGGGCGUUCGACUCGCCCCCGAGAGAUUUUUUCCUCGAGCAA [A9U G28C G85A]	0.0603
CUCUCGGUAGCCAAGUUGGUUUAAGGCGAAAGACUUUAAUUUAUCACUACGAAAUCUUGAGAUCGGGCGUUCAACUCGCCCCCGGGAGAUUUUUUCCUCGAGCAA [C29A G73A]	≤ 0.026
CUCUCGGUAGCCAAGGUGGUUUAAGGCGCAAGACUUUAAUUUAUCACUACGAAAUCUUGAGAUCGGGCGUUCGACUCCCCCCCGGGAGAUUUUUUCCUCGAGCAA [U16G G78C]	0.113
CUCUCGGUAGCUAAGUUGGUUUAAGGCGCAAGACUUUAAUUUAUCACUACGAAAUCUUGAGAUCGGGCGUUCGACUCGCCCCCGCGAGAUUUUUUCCUCGAGCAA [C12U G85C]	0.111
CUCUCGGUCGCCAAGUUGGUCUAAGGCGCAAGACUUUAAUUUAUCACUACGAAAUCUUGAGCUCGGGCGUUCGACUAGCCCCCGGGAGAUUUUUUCCUCGAGCAA [A9C U21C A62C C77A]	≤ 0.026
CUCUAGGUAGCCAAGUUGGUUUAAGGCGCGAGACUUUAAUUUAUCACUACGAAAUCUUGAGAUCGGGCGUUCGACUCGCCCCCGGGAGAUUUUUUCCUCGAGCAA [C5A A30G]	0.0272
CACUCGGUAGCCAAGUUGGUUUAAGGCGAAAGACUUUAAUUUAUCACUACGAAAUAUUGUGAUCGGGCGUUCGACUCGCCCCCGGGAGAUUUUUUCCUCGAGCAA [U2A C29A C56A A60U]	≤ 0.026
CUCUCGGUAGCCAAGUUGGUUUAAGGCGCAAGACCUUAAUUUAUCACUACGAAAUCUUGAAAUCGGGCGUUCGACUCGCCCCCGGGAGAUUUUUUCCUCGAGCAA [U35C G61A]	0.0378
CUCUCGUUAGCCAAGUUGGUAUAAGGCGCAAGACUUUAAUUUAUCACUACGAAAUCUUGAGAUCGGGCGUUCGACUCAACCCCGGGAGAUUUUUUCCUCGAGCAA [G7U U21A G78A C79A]	≤ 0.026
CUCUCGGUAGCCAAGUUGGCUUAAGGCGCAAGACUUUAAUUUAUCACUACGAAAUCUUGAGAUCGGGCGUUCGACUCGCCCCCGGGAUAUUUUUUCCUCGAGCAA [U20C G88U]	≤ 0.026
CUGUCGGUAGCCAAGUUGGUUUAAGGCGCAAGACUUUAAUUUAUCACUACGAAAUCUUGAGAUCGGGCGUUCGACUCGCCCCCGUGAGAUUUUUUCCUCGAGCAA [C3G G85U]	0.0369
CUCUCGGUAGCCAAGUUGGUUUGAGGCGCAAGACUUUAAUUUAUCACUACGAAAUCUUGAGAUCGGGCCUUCGACUCGCCCCCGGGAGAUUUUUUCCUCGAGCAA [A23G G69C]	≤ 0.026
CUCUCGGUAGCCAGGGUGGUUUAAGGCGCAAGACUUUAAUUUAUCACUACGAAAUCUUGAGAUUGGGCGUUCGACUCGCCCCCGGGAGAUUUUUUCCUCGAGCAA [A14G U16G C64U]	≤ 0.026
CUCACGGUAGCCUAGUUGGUUUAAGGCGCAAGACUUUAAUUUAUCACUACGAAAUCUUGAGAUCGGGCGUUCGACUCGCCCCCGGGAGAUUUUUUCCUCGAGCAA [U4A A13U]	0.18
CUCUCGGUAGCCAAGUUGGUUGAAGGCGCAAGACUUUAAUUUAUCACUACGAAAUCUUGAGAUCGGGCGUUCGACUCACCCCCGGGAGAUUUUUUCCUCGAGCAA [U22G G78A]	0.173
CUCGCGGUAGCCAAGUUGGGUAAAGGCGCAAGACUUUAAUUUAUCACUACGAAAUCUUGAGAUCGGGCGUUCGACUCGCCCCCGGGAGAUUUUUUCCUCGAGCAA [U4G U20G U22A]	0.21
CUCUCGGUAGCCAAGUUGGUUUAAGGCGUAAGACUUUAAUUUAUCACUACGAAAUCUUGACAUCGGGCGUUCGACUCGCCCCCGGGAGAUUUUUUCCUCGAGCAA [C29U G61C]	0.0261
CUCGCAGUAGCCAAGUUGGUUUAAGGCGCAAGACUUUAAUUUAUCACUACGAAAUCUUGAGAUCGGGCGUUCGACUCGCCCCCGGGAGAUUUUUUCCUCGAGCAA [U4G G6A]	0.0297
CUCUCGGUAGCCAACUUGGUUUAAGGCUCAAGACUUUAAUUUAUCACUACGAAAUCUUGAGCUCGGGCGUUCGACUCGCCCCCGGCAGAUUUUUUCCUCGAGCAA [G15C G28U A62C G86C]	≤ 0.026
CUCUGGGUAGCCAAGUUGGUUUAAAGCGCAAGACUUUAAUUUAUCACUACGAAAUCUUGAGAUCGGGCGUUCGACUCGCCCCCGGGAGGUUUUUUCCUCGAGCAA [C5G G25A A89G]	≤ 0.026
CUCUGGGUAGCCAAGUUGGUUUAAGGCGCAAGACUUUAAUUUAUCACUACGAAAUCUUGAAAUCGGGCGUUCGACUCGCCCCCGGGAGAUUUUUUCCUCGAGCAA [C5G G61A]	≤ 0.026

Variant	nonsense suppression
CUCUCGGUAGCCAAGUUGGUUUAAGGCGCAAGUCUUUAAUUUAUCACUACGAAAUCUUGAGAUCGGGCGUUCGAAUCGCCCCCGGGAGAUUUUUUCCUCGAGCAA [A33U C75A]	0.192
CUCUCGGUAGCCAAGUUGGUUUGAGGCGCAAGACUUUAAUUUAUCACUACGAAAUCUUGAGAUCGGGUGUUCGACUCGCCCCCGGGAGAUUUUUUCCUCGAGCAA [A23G C68U]	0.182
CUCUCGGUAGCCAAGAUGGUGUAAGGCGCAAGACUUUAAUUUAUCACUACGAAAUCUUGAGAUCGGGCGUUCGACUCGCCCCCGGGAGAUUUUUUCCUCGAGCAA [U16A U21G]	0.752
CUCUCGGUAGCCUAGUUGGUUUAAGGCGCAAGACUUUAAUUUAUCACUACGAAAUCUUGAGAUCGGGCGUUCGACUCGCCCCCGGAAGAUUUUUUCCUCGAGCAA [A13U G86A]	0.0315
CUCUCGGUAGCCAAGUUGGUUUAAGGCGCAAGACUUUAAUUUAUCACUACGAAAUCUUGGGAUCGGGCGUUCCACUCGCCCCCGGGAGAUUUUUUCCUCGAGCAA [A60G G73C]	≤ 0.026
CUCUCGGUAGCCAAGUUGGUUUAAGGCGCAGGACUUUAAUUUAUCACUACGAAAUCUUGAGAUCGGGCGUUCGAAUCGCCCCCGGGAGAUUUUUUCCUCGAGCAA [A31G C75A]	1.06
CUCUCGGUUGCCAAGUUGGUUUAAGGCGCAAGACGUUAAUUUAUCACUACGAAAUCUUGAGAUCGGGCGUUCAUCUCGCCCCCGGGAGAUUUUUUCCUCGAGCAA [A9U U35G G73A A74U]	≤ 0.026
CUCUCGGAAGCCAAGUUGGUUUAAGGCGCAAGACUUUAAUUUAUCACUACGAAAUCCUGAGAUCGGGCGUUCGCCUCUCCCCCGUGUGAUUUUUUCCUCGAGCAA [U8A U57C A74C G78U G85U A87U]	≤ 0.026
CUCACGGUAGCCAAGUUGGUUUAAGGCGCAAGACUUUAAUUUAUCACUACGAAAUCUUGAGAUCGGGCGUUCGACUUGCCCCCGGGAGAUUUUUUCCUCGAGCAA [U4A C77U]	0.0506
CUCUCGGUAGCCAAGUUGGUUUAAGGCGCAAGACUUUAAUUUAUCACUACGAAAUCUUGAAAUCGGGCGUUCGACUCGGCCCCGGGAGAUUUUUUCCUCGAGCAA [G61A C79G]	≤ 0.026
CUCUCGGUAGCCAAGUUGGUUUAAGGCGCAAGACUUUAAUUUAUCACUACGAAAUCUUGACAUCGGGUGUUCGACUCGCCCCCGGGAGAUUUUUUCCUCGAGCAA [G61C C68U]	0.633
CUCUCGGUAGCCAAGUUGGUUUAAGGCGCAAGACUUUAAUUUAUCACUACGAAAUCUUGAGAUCGGGCGUGCGACUAGUCCCCGGGUGAUUUUUUCCUCGAGCAA [U71G C77A C79U A87U]	≤ 0.026
CUCUCGGUAGCCAAGGUGGUUUAACGCGCAAGACUUUAAUUUAUCACUACGAAAUCUUGAGAUCGGGCGUUCGACUCGCCCCCGGGAGAUUUUUUCCUCGAGCAA [U16G G25C]	0.2
CUCUCGGGAGCCAAGUGGGUUUAAGGCGCAAGACUUUAAUUUAUCACUACGAAAUCUUGAGAUCGGGCUUUCGACUCGCGCCCGGGAGAUUUUUUCCUCGAGCAA [U8G U17G G69U C80G]	≤ 0.026
CUCUCGGUAGCCAAGUUGGUUUAAGGCGCAAGACUUUAAUUUAUCACUACGAAAUCUUGGGAUCGGGCGUUCGACUCGCCCCCGGUAGAUUUUUUCCUCGAGCAA [A60G G86U]	0.0427
CUCUCGGUAGCCAAGUUGGUUUAAGACGGGAGGCUUUAAUUUAUCACUACGAAAUCUUGAGAUCGGGCGUUCGACUCGCCCCCGGGAGAUUUUUUCCUCGAGCAA [G26A C29G A30G A33G]	≤ 0.026
CUCUCGGUAGCCAAGUUGGUUUAAGGCGUAAGACUUUAAUUUAUCACUACGAAAUCUUGAGAUCGGCCGUUCGACUCGCCCCCGGGAGAUUUUUUCCUCGAGCAA [C29U G67C]	≤ 0.026
CCCUCGGUAGCGAAGUUGGUUUAAGGCGCAAGACUUUAAUUUAUCACUACGAAAUCUUGAGAUCGGGCGUUCGACUCGCCCCCGGGAGAUUUUUUCCUCGAGCAA [U2C C12G]	≤ 0.026
CUCUCGGUAGCCAAGUUGGUUUAAGGCGCAAGGCUUUAAUUUAUCACUACGAAAUCUUGAGAUCGGGCGUUCGACUCGCCCCCGCGAGAUUUUUUCCUCGAGCAA [A33G G85C]	0.0351
CUCUUGGUAGCCAAGUUGGUUUAAGGCGCAAGACUUUAAUUUAUCACUACGAAAUCUUGAGAUCGGGCGUUCGACUCGCCCCCAGGAGAUUUUUUCCUCGAGCAA [C5U G84A]	1.15
CUCCCGGUAGCCAAGUUGGUUUAAGGCGCAAGACUUUAAUUUAUCACUACGAAAUCUUGAGAUCGGGCGUUCGACUCACCCCCGGGAGAUUUUUUCCUCGAGCAA [U4C G78A]	0.978
CUCUCGGUAGCCAAGUUGGUUUAACGCGCAAGAAUUUAAUUUAUCACUACGAAAUCUUGAGAUCGGGCGUUCGACUCGCCCCCGGGGGAUUUUUUCCUCGAGCAA [G25C C34A A87G]	≤ 0.026
AUCUCGGUAGCCAAGUGGGGUUAAGGCGCAAGACUUUAAUUUAUCACUACGAAAUCUUGAGAUCGGGCGUUCGACUCGCCCCCGGGAGAUUUUUUCCUCGAGCAA [C1A U17G U20G]	≤ 0.026
CUCUCGGUAGCCAAGUUGGUUUAAGGCGCAAGACUUUAAUUUAUCACUACGAAAUCUUGUGAUCGGGCGUGCGACUCGCCCCCGGGAGAUUUUUUCCUCGAGCAA [A60U U71G]	≤ 0.026
CUCUCAGUAGCCAAGUUGGUUUAAGGCGCAAGACUUUAAUUUAUCACUACGAAAUCUUGAGAGCGGGCGUUCGACUCGCCUCCGGGAGAUUUUUUCCUCGAGCAA [G6A U63G C81U]	≤ 0.026
CUCUCGGUAGCCAAGCUGGUUUAAGGCGCAAGACUUUAAUUUAUCACUACGAAAUCUUGAGACCGGGCGUUCGACUCGUCCCCGGGAGAUUUUUUCCUCGAGCAA [U16C U63C C79U]	0.0784
CUCGCGGUAGCCAAGUUGGUUUAAGGCGCUAGACUUUAAUUUAUCACUACGAAAUCUUGAGAUCGGGCGUUCGACUCGCCCCCGGGAGAUUUUUUCCUCGAGCAA [U4G A30U]	0.0386
